Measurements: ChEMBL document CHEMBL1151419, “Antimicrobial effect of halocidin-derived peptide in a mouse model of Listeria infection” (Antimicrob Agents Chemother, 2007)
≈ marks a conversion by molar mass, not a printed value. Calls of active or inactive are those of the source. The rule behind the calls is not given here. Bridge positions count the residues as written; N and C are the ends. Peptide text beside a SMILES is read from it. I, II: the chains in the order shown.

What was measured:
[1] = Stability in human serum assessed as drug remaining at 1 mg/ml after 4 hrs; format: ADME, cell-free; conditions: read-out: Stability
Procedure, shortened: (§1)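 At 0, 2, 4 and 8 h, 200-µl aliquots were quenched with 20 µl of 1% TFA, held 10 min at 4°C, and centrifuged. Remaining peptide was quantified by HPLC peak area relative to the unincubated sample. Triplicate runs.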

[2] = Toxicity in human erythrocytes assessed as hemolysis at 50 ug/ml relative to Triton X-100; format: cell-based, Erythrocyte; conditions: read-out: Activity
Procedure, shortened: (§2)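 Peptide (20 µl) was mixed with 180 µl of a 2.5% (vol/vol) human RBC suspension in PBS and incubated 30 min at 37°C. PBS was added and samples centrifuged 3 min at 10,000 x g; supernatant A540 was read. Hemolysis was expressed relative to a peptide-free PBS blank and 1% Triton X-100 as 100%.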

[3] = test system: Listeria monocytogenes; assay: Antimicrobial activity against Listeria monocytogenes ATCC 19111 infected in BALB/c mouse at 4 mg/kg, iv in presence of increasing concentration of LTA; format: functional, organism-based; set-up: dose 4 mg/kg
[4] = test system: Listeria monocytogenes; assay: Antimicrobial activity against Listeria monocytogenes ATCC 19111 infected in BALB/c mouse assessed as survival of mouse at 4 mg/kg, iv administered immediately after bacterial challenge measured after 6 days; format: functional; conditions: ATCC 19111, 144 h
Procedure, shortened: (§3)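 L. monocytogenes grown 18 h at 37°C in brain heart infusion broth and frozen at –80°C; viability checked by plating. Mice infected via tail vein with 2 x 10^5 bacteria each. A single 4 mg/kg i.v. dose in 100 µl PBS was given immediately or 2 h after infection; PBS vehicle controls. Ten mice per group; survivors counted daily for 15 days.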

[5] = test system: Staphylococcus aureus; assay: Antimicrobial activity against methicillin-resistant Staphylococcus aureus CCARM 3695 after 18 hrs by broth microdilution assay; format: functional; conditions: CCARM 3695, 18 h
Procedure, shortened: (§4)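 Broth microdilution (modified CLSI). Overnight stationary-phase Mueller-Hinton broth cultures diluted to 2 x 10^5 CFU/ml final. Peptide serially twofold diluted in 0.01% acetic acid (stock series 640 down to 10 µg/ml); 11 µl added to 100 µl of bacteria. After 18 h at 37°C, MIC taken as the lowest concentration preventing visible turbidity.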

[6] = test system: Staphylococcus aureus; assay: Antimicrobial activity against methicillin-resistant Staphylococcus aureus CCARM 3695 treated with sample containing 25 to 200 ug/ml drug incubated with PBS for 10 mins measured after 3 hrs by radial diffusion assay; format: functional, organism-based
Procedure, shortened: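 Serum-free radial diffusion. Peptide in PBS alone (200 µg/ml control) held 10 min at 37°C; 5 µl placed in 3-mm wells. Underlay: pH 7.4 agarose, phosphate/citrate, 0.3 mg/ml TSB, mid-log MRSA 4 x 10^6 CFU/ml. After 3 h at 37°C, TSB-agarose overlay, incubated overnight. Clear-zone diameter read to 0.1 mm (1 mm = 10 units).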

[7] = test system: Staphylococcus aureus; assay: Antimicrobial activity against methicillin-resistant Staphylococcus aureus CCARM 3695 treated with supernatant containing 2 mg drug incubated for 10 mins with PBS centrifuged for 3 hrs by radial diffusion assay; format: functional, organism-based
Procedure, shortened: (§5)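 2 mg peptide incubated 10 min at 37°C in 2 ml PBS, either serum-free or with 50% heat-treated normal human serum. Spun 3 h at 295,000 x g, 4°C. Then 5 µl of supernatant tested by radial diffusion against mid-log MRSA (4 x 10^6 CFU/ml underlay, 3 h at 37°C, overlay, overnight); clear zones measured.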

[8] = Toxicity in human erythrocytes assessed as hemolysis at 100 ug/ml relative to Triton X-100; format: cell-based, Erythrocyte; conditions: read-out: Activity; procedure, shortened: as §2
[9] = test system: Listeria monocytogenes; assay: Antimicrobial activity against Listeria monocytogenes ATCC 19111 infected in BALB/c mouse assessed as survival of mouse at 4 mg/kg, iv administered 2 hrs after bacterial challenge measured after 15 days; format: functional; procedure, shortened: as §3
[10] = test system: Listeria monocytogenes; assay: Antimicrobial activity against Listeria monocytogenes ATCC 19111 infected in BALB/c mouse at 4 mg/kg, iv in presence of increasing concentration of mannan; format: functional, organism-based; set-up: dose 4 mg/kg
[11] = test system: Listeria monocytogenes; assay: Antimicrobial activity against Listeria monocytogenes ATCC 19111 infected in BALB/c mouse assessed as survival of mouse at 4 mg/kg, iv administered immediately after bacterial challenge measured after 15 days; format: functional; conditions: ATCC 19111, 360 h; procedure, shortened: as §3
[12] = test system: Mus musculus; assay: Toxicity in BALB/c mouse assessed as lethality at 4 mg/kg, iv repeated 4 times at 1-day interval measured after 2 weeks; format: organism-based; set-up: dose 4 mg/kg, route intravenous; conditions: in vivo, 336 h
Procedure, shortened: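 Uninfected mice (n = 10) given 4 mg/kg i.v., repeated four times at 1-day intervals. Deaths monitored for 2 weeks.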

[13] = test system: Enterococcus faecium; assay: Antimicrobial activity against vancomycin-resistant Enterococcus faecium CCARM 5029 after 18 hrs by broth microdilution assay; format: functional; conditions: CCARM 5029, 18 h; procedure, shortened: as §4
[14] = test system: Listeria monocytogenes; assay: Antimicrobial activity against Listeria monocytogenes ATCC 19111 infected in BALB/c mouse assessed as reduction in number of recovered CFU in liver at 100 ug, iv measured after 3 days; format: functional, organism-based
Procedure, shortened: (§6)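 Mice were infected i.v. with L. monocytogenes and immediately given 100 µg peptide in 100 µl PBS i.v.; PBS alone served as control. On days 1 and 3, liver and spleen were homogenized in PBS/0.1% BSA, serially diluted, and plated on TSA with 5% sheep blood. Colonies were counted after 18 h at 37°C. Three independent experiments; mean ± SD.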

[15] = test system: Listeria monocytogenes; assay: Antimicrobial activity against Listeria monocytogenes ATCC 19111 after 18 hrs by broth microdilution assay in presence of 150 mM NaCl; format: functional; conditions: ATCC 19111, 18 h
Procedure, shortened: (§7)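 Bacteria were grown overnight to stationary phase in Mueller-Hinton broth at 37°C and diluted to 2 x 10^5 CFU/ml. Line 3 used MHB plus 150 mM NaCl. Peptide stock (640 µg/ml in 0.01% acetic acid) was twofold serially diluted to 10 µg/ml, and 11 µl was added per 100 µl of cells. Turbidity was read after 18 h at 37°C; MIC was the minimum concentration visibly inhibiting growth.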

[16] = Stability in human serum assessed as drug remaining at 1 mg/ml after 8 hrs; format: ADME, cell-free; conditions: read-out: Stability; procedure, shortened: as §1
[17] = test system: Listeria monocytogenes; assay: Antimicrobial activity against Listeria monocytogenes ATCC 19111 after 18 hrs by broth microdilution assay; format: functional; conditions: ATCC 19111, 18 h; procedure, shortened: as §7
[18] = test system: Listeria monocytogenes; assay: Antimicrobial activity against Listeria monocytogenes ATCC 19111 infected in BALB/c mouse assessed as reduction in number of recovered CFU in spleen at 100 ug, iv measured after 3 days; format: functional, organism-based; procedure, shortened: as §6
[19] = test system: Liver; assay: Drug penetration in BALB/c mouse liver infected with CFSE-labeled Listeria monocytogenes ATCC 19111 at 200 ug, iv by laser scanning confocal microscopy; format: ADME, organism-based; conditions: in vivo
Procedure, shortened: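 Listeria was labeled with 5 µM CFSE for 20 min at 37°C in darkness and washed. Mice received 4 x 10^8 cells by tail vein, then immediately 200 µg peptide in 100 µl PBS i.v., or PBS only. Livers were taken 10 min later. Frozen 6-µm sections were stained with cross-reacting rabbit anti-18Hc antiserum (1:200) and Cy3 goat anti-rabbit IgG, then imaged by laser scanning confocal microscopy.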

[20] = test system: Staphylococcus aureus; assay: Antimicrobial activity against methicillin-resistant Staphylococcus aureus CCARM 3695 treated with supernatant containing 2 mg drug incubated for 10 mins with PBS containing 50 % normal human serum centrifuged for 3 hrs by radial diffusion assay; format: functional, organism-based; procedure, shortened: as §5

## CC(C)C[C@H](NC(=O)CNC(=O)[C@H](Cc1cnc[nH]1)NC(=O)[C@H](Cc1cnc[nH]1)NC(=O)[C@H](CC(C)C)NC(=O)[C@H](CC(C)C)NC(=O)[C@H](C)N)C(=O)N[C@@H](CC(N)=O)C(=O)N[C@@H](CSSC[C@H](NC(=O)[C@H](CC(N)=O)NC(=O)[C@H](CC(C)C)NC(=O)CNC(=O)[C@H](Cc1cnc[nH]1)NC(=O)[C@H](Cc1cnc[nH]1)NC(=O)[C@H](CC(C)C)NC(=O)[C@H](CC(C)C)NC(=O)[C@H](C)NC(=O)[C@H](CC(N)=O)NC(=O)[C@H](CC(C)C)NC(=O)[C@H](Cc1c[nH]c2ccccc12)NC(=O)[C@@H](N)CCCCN)C(=O)N[C@@H](C)C(=O)N[C@@H](CCCCN)C(=O)NCC(=O)N[C@H](C(=O)N[C@@H](CC(C)C)C(=O)N[C@@H](C)C(=O)O)C(C)C)C(=O)N[C@@H](C)C(=O)N[C@@H](CCCCN)C(=O)NCC(=O)N[C@H](C(=O)N[C@@H](CC(C)C)C(=O)N[C@@H](C)C(=O)O)C(C)C (I: H-KWLNALLHHGLNCAKGVLA-OH / II: H-ALLHHGLNCAKGVLA-OH; disulfide I:13-II:9)
[1]
  remaining at 4 h, 1 mg/ml: > 70%
[2]
  hemolysis at 50 ug/ml: 4.5%
[3]
  Activity: inactive
[4]
  survival at 4 mg/kg: 100%
[5]
  MIC: 8 µg/mL (≈ 2.24 µM)
[6]
  Activity: Active
[7]
  Activity: Active
[8]
  hemolysis at 100 ug/ml: 8.5%
[9]
  survival at 4 mg/kg: 50%
[10]
  Activity: Active
[11]
  survival at 4 mg/kg: 90%
[12]
  Activity: Non-toxic
[13]
  MIC: 8 µg/mL (≈ 2.24 µM)
[14]
  Activity: Active
[15]
  MIC: 16 µg/mL
[16]
  remaining at 8 h, 1 mg/ml: 39%
[17]
  MIC: 4 µg/mL (≈ 1.12 µM)
[18]
  Activity: Active
[19]
  Activity: Active
[20]
  Activity: Active
